Assay results as given in ChEMBL document CHEMBL1157807, “NO-releasing esters show carbonic anhydrase inhibitory action against human isoforms I and II” (Bioorg Med Chem, 2010).

How the values were obtained:
Carbonic anhydrase 1 [1] = target: T1, Carbonic anhydrase 1 (Homo sapiens, UniProt P00915); experiment: Inhibition of human carbonic anhydrase 1 esterase activity by spectrophotometry; conditions: read-out: I50
In short: (§1)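 Enzyme purified from human erythrocytes. Esterase activity is followed as 4-nitrophenylacetate conversion to 4-nitrophenylate by absorbance at 348 nm over 3 min at 25 °C, in Tris–SO4 buffer pH 7.4. A reference cuvette lacks enzyme. Each inhibitor concentration is run in triplicate, with uninhibited control activity set to 100%. IC50 is read from %activity vs [inhibitor] plots.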

Carbonic anhydrase 2 [2] = target: T2, Carbonic anhydrase 2 (Homo sapiens, UniProt P00918); experiment: Competitive inhibition of human carbonic anhydrase 2 esterase activity by Lineweaver-Burke plot analysis
In short: (§2)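 Erythrocyte-purified human isozyme in the 4-nitrophenylacetate esterase assay, read at 348 nm over 3 min at 25 °C in Tris–SO4 pH 7.4. Three inhibitor concentrations are each tested against five substrate concentrations (0.15–0.75 mM). Ki and inhibition mode are taken from Lineweaver–Burk plots.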

Carbonic anhydrase 1 [3] = target: T1, Carbonic anhydrase 1; experiment: Competitive inhibition of human carbonic anhydrase 1 esterase activity by Lineweaver-Burke plot analysis; in short: as §2
Carbonic anhydrase 2 [4] = target: T2, Carbonic anhydrase 2; experiment: Inhibition of human carbonic anhydrase 2 esterase activity by spectrophotometry; conditions: read-out: I50; in short: as §1
Carbonic anhydrase 1 [5] = target: T1, Carbonic anhydrase 1; experiment: Noncompetitive inhibition of human carbonic anhydrase 1 esterase activity by Lineweaver-Burke plot analysis; in short: as §2
Carbonic anhydrase 2 [6] = target: T2, Carbonic anhydrase 2; experiment: Uncompetitive inhibition of human carbonic anhydrase 2 esterase activity by Lineweaver-Burke plot analysis; in short: as §2
Carbonic anhydrase 2 [7] = target: T2, Carbonic anhydrase 2; experiment: Noncompetitive inhibition of human carbonic anhydrase 2 esterase activity by Lineweaver-Burke plot analysis; in short: as §2
Carbonic anhydrase 1 [8] = target: T1, Carbonic anhydrase 1; experiment: Uncompetitive inhibition of human carbonic anhydrase 1 esterase activity by Lineweaver-Burke plot analysis; in short: as §2

T1 sequence (P00915 whole entry): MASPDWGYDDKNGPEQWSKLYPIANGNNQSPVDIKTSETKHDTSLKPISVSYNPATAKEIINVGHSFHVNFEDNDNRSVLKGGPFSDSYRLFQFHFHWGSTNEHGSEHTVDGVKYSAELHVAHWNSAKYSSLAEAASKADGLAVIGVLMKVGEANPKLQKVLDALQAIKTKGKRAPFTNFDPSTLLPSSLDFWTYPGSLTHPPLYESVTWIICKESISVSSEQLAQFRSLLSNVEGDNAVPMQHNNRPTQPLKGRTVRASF

Row | Structure (SMILES) | IC50 (Carbonic anhydrase 1 [1]) [µM] | Ki (Carbonic anhydrase 2 [2]) [µM] | Ki (Carbonic anhydrase 1 [3]) [µM] | IC50 (Carbonic anhydrase 2 [4]) [µM] | Ki (Carbonic anhydrase 1 [5]) [µM] | Ki (Carbonic anhydrase 2 [6]) [µM] | Ki (Carbonic anhydrase 2 [7]) [µM] | Ki (Carbonic anhydrase 1 [8]) [µM]
1 | O=[N+]([O-])O[C@@H]1CC2c3ccccc3C1[C@@H]2O (stereo partly drawn) | 10200 | 196 | 18700 | 98.1 | – | – | – | –
2 | O=[N+]([O-])O[C@H]1CC2CCC1[C@@H]2O (stereo partly drawn) | 9100 | 133 | 17200 | 73.1 | – | – | – | –
3 | O=[N+]([O-])O[C@@H]1CC2CCC1[C@@H]2O (stereo partly drawn) | 7130 | 121 | 13600 | 65.1 | – | – | – | –
4 | O=[N+]([O-])O[C@@H]1CC[C@H](Br)[C@@H]2CC[C@H]1O2 | 12100 | – | – | 110 | 22500 | 223 | – | –
5 | O=[N+]([O-])O[C@H]1CCCCCC[C@@H]1O | 23000 | – | – | 181 | 45200 | – | 267 | –
6 | O=[N+]([O-])O[C@H]1CCCC[C@@H]1O | – | – | – | 560 | 221000 | – | 986 | –
7 | O=[N+]([O-])O[C@H]1CC=CC[C@@H]1O (racemic) | – | – | – | 790 | 274000 | – | 1370 | –
8 | O=[N+]([O-])O[C@H]1CC/C=C\CC[C@@H]1O (racemic) | 21000 | – | – | 243 | 41800 | – | 541 | –
9 | O=[N+]([O-])O[C@@H](CO)c1ccccc1 (single isomer, unassigned) | – | – | – | 632 | – | – | 1140 | 288000
